Experiment [1] relates to Staphylococcus aureus. The experiment in a line: Antibacterial activity against methicillin-resistant Staphylococcus aureus isolate 1 after 24 hrs by macrodilution broth method. It is filed as functional. To be noted: isolate 1, 24 h. A digest of the protocol: (§1)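 CLSI tube macrodilution broth method, with MIC as the read-out. Test strains were S. aureus ATCC 25923 and two clinical MRSA isolates. Cultures of about 10⁸ CFU/ml in Mueller–Hinton medium and phosphonamidate (2 mM stock in ddH₂O) were added in sequence to a vancomycin dilution series from 128 down to 0.125. Tubes were incubated for 24 h at 37 °C.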

Experiment [2] deals with Staphylococcus aureus. As to the kind of experiment: Antibacterial activity against Staphylococcus aureus ATCC 25923 after 24 hrs by macrodilution broth method. It counts as functional. To be noted: ATCC 25923, 24 h. A digest of the protocol: as §1
The subject of experiment [3] is Staphylococcus aureus. As to the kind of experiment: Antibacterial activity against methicillin-resistant Staphylococcus isolate 2 after 24 hrs by macrodilution broth method. It is filed as functional. To be noted: isolate 2, 24 h. In a few lines: as §1
Experiment [4] can be described thus: Inhibition of VanX using D-Ala-D-Ala as substrate preincubated for 30 mins before substrate addition measured after 150 secs by UV-Vis spectrometry. A digest of the protocol: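 The enzyme was recombinant VanX, expressed as an MBP fusion in E. coli BL21(DE3) at 30 °C with 1 mM IPTG induction for 75 min. It was purified on amylose resin, eluted with 20 mM Tris pH 7.6, 10 mM maltose and 200 mM NaCl. Thrombin then cleaved off the MBP, followed by a Q-Sepharose step. IC₅₀ was determined by a previously reported method.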

For experiment [5], the system named is Staphylococcus aureus. As to the kind of experiment: Antibacterial activity against Staphylococcus aureus ATCC 25923 after 24 hrs by macrodilution broth method relative to untreated control. It counts as functional.
Experiment [6] can be described thus: Partial competitive inhibition of VanX.

Broadly, the MIC is the lowest concentration that inhibits growth of the organism. Low readings indicate a more susceptible organism, high ones a less susceptible organism. In general, IC50 refers to the midpoint of a concentration-inhibition curve. A high value points to lower potency. One may read the Ki as the dissociation constant of the complex between target and ligand, obtained from inhibition or displacement. A low value points to higher affinity.

Molecules are shown by their SMILES. Values after ≈ are worked out from the molar mass of the structure shown.

Turning to `C[C@H](N)P(=O)(O)NCC(=O)O`, the MIC amounted to 1 µg/mL (≈ 5.49 µM) in the experiment on Staphylococcus aureus [1], 0.25 µg/mL (≈ 1.37 µM) in the experiment on Staphylococcus aureus [2] and 1 µg/mL (≈ 5.49 µM) with Staphylococcus aureus [3]. In experiment [4], this compound returned an IC50 of 0.39 mM. For the same compound, in the experiment with Staphylococcus aureus [5], the “fold change (FC)” value was determined as 8.

Take `CC(C)C[C@@H](NP(=O)(O)[C@H](C)N)C(=O)O`: the results for the MIC against Staphylococcus aureus [1], against Staphylococcus aureus [2] and against Staphylococcus aureus [3] were 1 µg/mL (≈ 4.2 µM), 2 µg/mL (≈ 8.4 µM) and 2 µg/mL (≈ 8.4 µM), respectively. The same compound came in with an IC50 in experiment [4] of 2.82 mM.

`C[C@H](N)P(=O)(O)N[C@H](C)C(=O)O`: the minimal inhibitory concentration (MIC) came out at 1 µg/mL (≈ 5.1 µM) with Staphylococcus aureus [1], 2 µg/mL (≈ 10.2 µM) against Staphylococcus aureus [2] and 2 µg/mL (≈ 10.2 µM) against Staphylococcus aureus [3]. In experiment [6], this compound returned a Ki of 36 µM. Besides, in experiment [4], the IC50 worked out at 0.7 mM.

Turning to `C[C@H](N)P(=O)(O)N[C@H](Cc1ccccc1)C(=O)O`, the MIC was 1 µg/mL (≈ 3.67 µM) against Staphylococcus aureus [1], 2 µg/mL (≈ 7.35 µM) in the experiment with Staphylococcus aureus [2] and 2 µg/mL (≈ 7.35 µM) in the experiment on Staphylococcus aureus [3]. In experiment [4], the IC50 worked out at 4.13 mM.

With `CC(C)[C@@H](NP(=O)(O)[C@H](C)N)C(=O)O`, the figures for the minimal inhibitory concentration (MIC) in the experiment with Staphylococcus aureus [1], against Staphylococcus aureus [2] and against Staphylococcus aureus [3] were 1 µg/mL (≈ 4.46 µM), 2 µg/mL (≈ 8.92 µM) and 2 µg/mL (≈ 8.92 µM), respectively. In experiment [4], this compound displayed an IC50 of 1.12 mM.
